Compound activity from PubChem BioAssay.
M1 ag – M1 muscarinic receptor agonists, primary screen, CHO-M1 cells, Fluo-4 calcium, agonist mode; B-score at 10 µM; Fluo-4 calcium fluorescence; active compounds read high; hit rate 3% among 64,000; AID 626, 2007;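 active = fluorescence rise, raw or as B-score row- and column-corrected plate score, outside the 99.7% band of its plate's samples, either direction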
Htt clearance – clearance of mutant huntingtin inclusions, primary screen, imaging, HeLa Exon1htt(103Q)mCFP, confocal imaging; inhibition, % at 1.5 µM; aggregate imaging; zero = plate's median compound well; hit rate 0.42% among 47,000; AID 853, 2007;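 active = inhibition of aggregate fluorescence above about 70%, also judged a hit by eye on the cell image, limit read from the data, passing the limit was not always enough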;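 note: cells exposed to compound for three days before fixation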
M1 antag – antagonists of rat M1 muscarinic receptor; CHO-M1 cells, Fluo-4 calcium, ACh EC80 antagonist mode; active compounds read low; B-score at 10 µM; AID 628, 2007; hit rate 3.4% among 64,000;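 active = calcium fluorescence response, raw or row-and-column corrected B-score, differing from the plate sample mean either way at a set confidence level, mostly lower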
Target sequence (P08482 whole entry, looked up): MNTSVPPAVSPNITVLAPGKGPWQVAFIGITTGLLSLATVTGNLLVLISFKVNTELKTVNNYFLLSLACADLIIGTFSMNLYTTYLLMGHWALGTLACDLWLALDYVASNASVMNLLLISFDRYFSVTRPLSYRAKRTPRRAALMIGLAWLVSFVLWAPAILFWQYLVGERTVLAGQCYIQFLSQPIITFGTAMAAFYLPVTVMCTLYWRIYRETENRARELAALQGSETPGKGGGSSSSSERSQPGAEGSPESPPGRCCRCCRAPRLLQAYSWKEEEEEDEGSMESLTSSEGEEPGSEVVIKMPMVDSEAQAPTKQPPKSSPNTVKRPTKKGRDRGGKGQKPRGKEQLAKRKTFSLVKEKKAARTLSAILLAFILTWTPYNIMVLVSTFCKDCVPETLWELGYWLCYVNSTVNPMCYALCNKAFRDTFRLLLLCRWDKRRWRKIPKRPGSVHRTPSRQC
D1 mod – D1 CRE-luciferase signal change, two-sided – cell-based, HEK293 D1, dopamine EC30, D1 allosteric modulator project, primary screen | D(1A) dopamine receptor (Homo sapiens), P21728 | dopamine EC30 potentiation; actives deviate in either direction | B-score at 10 µM | hit rate 5.9% among 58,000;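 active = luminescence count or its row- and column-corrected plate score outside the 99.7% band of the plate's sample wells, on either side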
Jurkat viability – cytotoxicity toward Jurkat T cells, primary screen, cytotoxicity control, cell-based, Jurkat E6.1, 60K MLSMR library; inhibition, % at 4 µM; hit rate 1.2% among 56,000; AID 463, 2006; Jurkat E6.1 viability, ATP luminescence, 48 h;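 active = inhibition above the mean inhibition of all tested compounds plus 3 SD, cut at about 28% in these data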
HEK293 NFkB inh – inhibitors of PMA/ionomycin-induced NF-kB reporter, primary screen, antigen receptor NF-kB inhibitor project, cell-based, HEK-293 luciferase reporter, luminescence | HEK-293 NF-kB luciferase reporter | hit rate 0.21% among 62,000 | inhibition, % at 3 µM;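 active = inhibition above the mean of all tested compounds plus 3 SD, cut at about 40% in these data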
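Material: HEK-293 cells with stable firefly luciferase reporter driven by four HIV NF-kB elements / Also added: PMA plus ionomycin mix as NF-kB-activating stimulus / Compound dosing: 3 µM once, 0.30% DMSO / Times: 1 h pretreatment, 16 h stimulation, 37 °C / Signal: luminescence / Evaluation: per-plate % inhibition versus controls / Benchmarks: DMSO and 10 µM reference inhibitor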
D1 mod confirm – D1 receptor positive allosteric modulators, retest, confirmation, cell-based, HEK293 D1, CRE-luciferase, duplicate. AID 642, 2007. dopamine EC30 potentiation; active compounds read high. hit rate 88% among 2,200. shares compounds with D1 mod. luminescence at 10 µM;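 active = luminescence in either of two replicates above the same-plate mean plus 3 SD of the low-dose dopamine control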
D1 no dopamine – D1 receptor agonism without dopamine, confirmation, mechanism study for D1 allosteric modulator project, cell-based, HEK293 D1, CRE-luciferase, secondary assay 1. shares compounds with D1 mod. luminescence, no dopamine; active compounds read high. luminescence at 10 µM. hit rate 0.8% among 1,900; in the data active = luminescence above about 3900
Isoprot counter – alters isoproterenol CRE-luciferase response in HEK293 cells | HEK293 D1 CRE-luciferase, isoproterenol EC30 counter-screen; active compounds read high | shares compounds with D1 mod | luminescence at 10 µM | hit rate 63% among 2,200;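 active = luminescence in either replicate above plate mean of wells with a partly effective reference agonist dose plus 3 SD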;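 note: isoproterenol raises cAMP through native beta-adrenoceptor Gs so signal bypasses D1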
Each line names hits and unclear results; the compound was inactive in the other large screens (follow-up assays come after a bar, where shown). Most compounds without a hit are left out; they make up all but 9.5% or so of the library.

CCOC(=O)c1oc2ccccc2c1NC(=O)COC	D1 mod 21 (no result: Htt clearance) | D1 mod confirm 20772 | D1 no dopamine inactive | Isoprot counter 5264
O=C(CCc1nc2ccccc2[nH]1)Nc1ccccc1	none (no result: Htt clearance)
CCOc1cc2nc(-c3ccc(OC)c(OC)c3)nc(N3CCOCC3)c2cc1OC	D1 mod 13 (no result: Jurkat viability, HEK293 NFkB inh) | D1 mod confirm 10492 | D1 no dopamine inactive | Isoprot counter 5440
CC(=O)Nc1nonc1NC(=O)CSc1ncn[nH]1	none
CCCC(c1nnnn1C1CCCC1)N1CCN(c2ccccc2F)CC1 (stereo unspecified)	none (no result: Htt clearance)
c1ccc(N(c2ccccc2)c2nc(-n3ccnc3)nc(-n3ccnc3)n2)cc1	D1 mod 5.7 | D1 mod confirm 18076 | D1 no dopamine inactive | Isoprot counter 4960
Cc1ccc(S(=O)(=O)Cc2ccc(C(=O)N3CCN(c4ccccn4)CC3)o2)cc1	none
CCOc1ccc(Nc2oc(-c3cccs3)nc2C#N)cc1	D1 mod 5.8 (no result: Htt clearance) | D1 mod confirm 11044 | D1 no dopamine inactive | Isoprot counter 3136
COc1ccc(-c2nn(-c3ccccc3)cc2CO)cc1OC	D1 mod 6.7 (no result: M1 ag, Htt clearance, M1 antag) | D1 mod confirm 13160 | D1 no dopamine inactive | Isoprot counter 4152
N=c1n(CCN2CCCC2)c2ccccc2n1CC(O)c1ccco1 (stereo unspecified)	none (no result: Htt clearance)
CCCCCCC1C(C#N)=C(N)OC2=C1C(=O)CC(C)(C)C2 (stereo unspecified)	D1 mod 3.7 (no result: Htt clearance) | D1 mod confirm 12024 | D1 no dopamine inactive | Isoprot counter 3280
CC(C)OC(=O)c1nn2c(C(F)(F)F)cc(-c3ccco3)nc2c1Cl	none (no result: M1 ag, M1 antag, D1 mod, Jurkat viability, HEK293 NFkB inh)
COc1ccc(-c2nnn(CC(=O)c3c[nH]c4ccccc34)n2)cc1OC	D1 mod 8.1 (no result: Htt clearance) | D1 mod confirm 19116 | D1 no dopamine inactive | Isoprot counter 5892
CC(=O)Nc1cc2c(cc1C(C)=O)OCCO2	none
COc1ccc(NC(=O)c2sc(SC)nc2N)cc1	D1 mod 15 (no result: Htt clearance) | D1 mod confirm 19600 | D1 no dopamine inactive | Isoprot counter 4944
CC1(C)CC(=O)c2c(O)cc(OCc3ccc([N+](=O)[O-])cc3)cc2O1	none (no result: M1 ag, M1 antag, D1 mod, Jurkat viability, HEK293 NFkB inh)
COc1ccc(CN(C2CCCC2)S(=O)(=O)c2ccc(-n3cnnn3)c(OC)c2)cc1OC	D1 mod 6.1 (no result: Jurkat viability) | D1 mod confirm 9100 | D1 no dopamine inactive | Isoprot counter 3488
COc1ccc(-c2nnn(CC(=O)N(C3CCCC3)C(C)C(=O)NC3CCCC3)n2)cc1OC (stereo unspecified)	D1 mod 3.6 (no result: Htt clearance) | D1 mod confirm 6476 | Isoprot counter inactive
O=C(NCc1cccnc1)C1c2ccccc2C(=O)N1C1CCCC1 (stereo unspecified)	none (no result: Htt clearance)
O=C(c1ccc2c(c1)OCO2)N(c1ccc(Cl)cc1)C1C=CS(=O)(=O)C1 (stereo unspecified)	none (no result: Htt clearance)
NC(=O)NC(=O)Nc1ccccc1Cl	D1 mod 2.8 (no result: Htt clearance) | D1 mod confirm 7220 | D1 no dopamine inactive | Isoprot counter inactive
Cc1c(NC(=O)CSc2ccc3c(c2)OCCO3)c(=O)n(-c2ccccc2)n1C	none (no result: Htt clearance)
CSc1oc(-c2ccco2)nc1S(=O)(=O)c1ccc(Br)cc1	D1 mod 4 (no result: Htt clearance) | D1 mod confirm 15096 | D1 no dopamine inactive | Isoprot counter inactive
CCN(CC)C(=O)C1CCCN(C/C(C)=C/c2ccccc2)C1 (stereo unspecified)	none
COc1cc(C2C3=C(CC(C)(C)CC3=O)N(C)C(=O)N2C)cc(OC)c1OC (stereo unspecified)	none (no result: Jurkat viability)
C=CCc1c(C)nc(SC)nc1Nc1ccccc1	none (no result: M1 ag, M1 antag, D1 mod, Jurkat viability, HEK293 NFkB inh)
O=C(c1cccnc1)N(Cc1ccccc1)c1ccccc1	D1 mod 6.8 | D1 mod confirm 15108 | D1 no dopamine inactive | Isoprot counter 3296
